{"source": "paper PMC8082945", "about": "(Journal of medicinal chemistry, 2020)", "key": {"[1]": {"system": "PANC-1 pancreatic cancer cells", "experiment": "MTT cytotoxicity assay in PANC-1 cells", "assay_type": "cell-based", "settings": "read-out: IC50 PANC-1, 72 h, mean ± sd, three independent experiments", "outline": "(§1)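 Cells kept in RPMI 1640 with 10% FBS, under 35 passages, mycoplasma-free. Seeded in 96-well plates and attached overnight. Exposed to test compound or DMSO for 72 h, then 0.3 mg/mL MTT for 3 h at 37 °C. Medium removed, formazan dissolved in DMSO with 15 min shaking, absorbance read at 570 nm. IC50 obtained by curve fitting; mean ± SD from at least three independent experiments.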"}, "[2]": {"system": "BxPC-3 pancreatic cancer cells", "experiment": "MTT cytotoxicity assay in BxPC-3 cells", "assay_type": "cell-based", "settings": "read-out: IC50 BxPC-3, 72 h, mean ± sd, three independent experiments", "outline": "as §1"}, "[3]": {"system": "MIA PaCa-2 pancreatic cancer cells", "experiment": "MTT cytotoxicity assay in MIA PaCa-2 cells", "assay_type": "cell-based", "settings": "read-out: IC50 MIA PaCa-2, 72 h, mean ± sd, three independent experiments", "outline": "as §1"}, "LRPPRC and PNPT1": {"system": "LRPPRC and PNPT1", "experiment": "Immunoblot of LRPPRC and PNPT1 expression", "assay_type": "cell-based", "settings": "MIA PaCa-2 cells, 3 × IC50, 4 h", "outline": "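Cells seeded at 3.5 × 10^5 per 6-well were treated for 1 h or 4 h (H2O2 comparator 150 μM). Lysis was in RIPA with protease/phosphatase inhibitors, then sonication and BCA. 25 μg protein was run on 10% SDS-PAGE and transferred to PVDF. Blocking: 5% milk. Primary antibodies 1:500–1:1000 overnight at 4 °C, Dylight 800 secondary 1:6000 for 1 h. Infrared imaging; band densities normalized to loading controls.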"}, "STAT3": {"system": "STAT3", "experiment": "Immunoblot of STAT3 phosphorylation and pH2AX", "assay_type": "cell-based", "settings": "MIA PaCa-2 and PANC-1 cells, 4 h", "outline": "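Cells seeded at 3.5 × 10^5/well (6-well) and treated 4 h at indicated concentrations. Lysed in RIPA with protease and phosphatase inhibitors, sonicated and centrifuged. 25 μg protein run on 10% SDS-PAGE and transferred to PVDF. Blocked in 5% milk; primary antibodies (STAT3, pSTAT3, pH2AX, GAPDH; 1:500–1:1000) overnight at 4 °C; infrared secondary 1:6000, 1 h RT. Signals normalised to loading control.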"}, "PK study in CD-1 mice": {"experiment": "PK study in CD-1 mice", "assay_type": "in vivo", "settings": "for Concentration at 7 h in mouse plasma, IP: IP 10 mg/kg, 10 mg/kg; for Concentration at 7 h in mouse plasma, IP / Concentration at 7 h in mouse plasma, PO: n=2, individual values; for Survival of mice after IV injection: IV 10 mg/kg; for Concentration at 7 h in mouse plasma, PO: PO 20 mg/kg, 20 mg/kg", "outline": "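CD-1 mice dosed IP (10 mg/kg), PO (20 mg/kg) or IV (10 mg/kg). Blood drawn at 0.5, 2, 4 and 7 h using heparinized calibrated pipettes and centrifuged at 15,000 rpm for 10 min. Plasma collected, frozen at −80 °C, and assayed by LC-MS/MS.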"}, "pancreatic cancer cells": {"system": "pancreatic cancer cells", "experiment": "Colony formation assay, drug combinations", "assay_type": "cell-based", "outline": "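Cells seeded in 96-well plates: 300/well for MIA PaCa-2, 600/well for PANC-1 and BxPC-3; attached overnight. Partner drug added 1 h before test compound, with continuous exposure. Incubation ran 7–9 days, until control wells were 80–90% confluent. Stained with 0.05% crystal violet for 30 min, washed, dried and imaged. Synergy scored with HSA and Bliss models.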"}, "[4]": {"system": "mouse colon cancer cell line CT-26", "experiment": "CT-26 subcutaneous tumor study in Balb/c mice", "assay_type": "in vivo", "settings": "n=5, preliminary study"}, "MIA PaCa-2 cells [5]": {"system": "MIA PaCa-2 cells", "experiment": "Lipid ROS measurement", "assay_type": "cell-based", "settings": "24 h treatment, BODIPY C11", "outline": "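After compound exposure, MIA PaCa-2 cells received 10 μM C11-BODIPY for 30 min at 37 °C. They were washed twice with DPBS and read in HBSS on a plate reader at Ex/Em 581/591 nm (reduced dye) and 488/510 nm (oxidized dye). The Texas Red/FITC emission ratio was calculated; significance by unpaired Student's t-test.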"}, "MIA PaCa-2 cells [6]": {"system": "MIA PaCa-2 cells", "experiment": "Cellular ROS measurement", "assay_type": "cell-based", "settings": "for Cellular ROS: MIA PaCa-2 cells, 0-4 h, 30 min", "outline": "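MIA PaCa-2 cells (RPMI 1640, 10% FBS, 37 °C, 5% CO2) seeded at 1.8 × 10^4 cells/well and attached overnight. Cells loaded with 10 μM CM-H2DCFDA in HBSS for 40 min at 37 °C, then washed twice with DPBS. Test compound added in HBSS at set concentrations. Fluorescence read at Ex 483/Em 530 nm over time. TBHP served as positive control.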"}, "GPX4": {"target": "T1, GPX4 (Homo sapiens, UniProt P36969)", "T1 sequence (P36969 1-197)": "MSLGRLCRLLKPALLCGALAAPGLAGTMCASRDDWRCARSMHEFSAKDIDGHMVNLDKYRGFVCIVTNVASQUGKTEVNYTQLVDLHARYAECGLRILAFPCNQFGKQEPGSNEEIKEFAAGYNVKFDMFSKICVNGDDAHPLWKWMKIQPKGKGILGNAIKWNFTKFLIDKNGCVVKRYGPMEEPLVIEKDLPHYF", "experiment": "Cellular thermal shift assay", "assay_type": "cell-based", "settings": "pancreatic cancer cells, 100 μM, 1 h", "outline": "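MIA PaCa-2 or PANC-1 cells seeded at 3 × 10^6 per 10 cm dish, attached overnight, then exposed to 100 μM test compound or DMSO for 1 h. After heating, supernatants were resolved on 10% SDS gels and immunoblotted for GPX4. Bands were quantified to derive a GPX4 melting temperature.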"}, "GSH/GSSG ratio": {"system": "GSH/GSSG ratio", "experiment": "GSH/GSSG-Glo assay", "assay_type": "cell-based", "settings": "MIA PaCa-2 cells, 2 h and 4 h treatment", "outline": "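Luminescent GSH/GSSG-Glo kit. 15,000–20,000 cells/well attached overnight, then were treated. Medium was removed and cells were lysed in Total or Oxidized Glutathione Reagent (5 min shaking). Luciferin Generation Reagent was added for 30 min at room temperature, then Detection Reagent; luminescence was read after 15 min equilibration. Ratio from net RLU = (total glutathione − GSSG)/(GSSG/2).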"}, "[7]": {"experiment": "Tissue distribution analysis in mice", "assay_type": "in vivo", "settings": "mouse, colon, intravenous, 10 mg/kg", "outline": "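Tissue homogenised with bead beating in dissociation solvent at five-fold tissue weight. 30 μL homogenate mixed with 30 μL acetonitrile and 140 μL internal standard, vortexed, and centrifuged at 3500 g for 10 min. Supernatant analysed by LC-MS against calibration curves made in spiked blank homogenate.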"}}, "note": "“And” between values parts separate entries of the source, which are not always exact repeats. Equal values may be shown once.", "data": [{"compound": "6-(9H-Fluoren-4-ylamino)quinazoline-5,8-dione [QD390]", "values": [{"measurement": "IC50", "setting": "[1]", "value": "4.7 ± 1.5", "unit": "µM"}, {"measurement": "IC50", "setting": "[2]", "value": "4.5 ± 0.6", "unit": "µM"}, {"measurement": "IC50", "setting": "[3]", "value": "3.1 ± 1.5", "unit": "µM"}]}, {"compound": "CC(=O)c1cc2c(o1)C(=O)c1ccccc1C2=O", "note": "[Napabucasin, reference compound]", "values": [{"measurement": "Protein expression of LRPPRC and PNPT1", "setting": "LRPPRC and PNPT1", "value": "decreased the protein expression of these two genes"}]}, {"compound": "CN1CCN(c2ccc(NC3=CC(=O)c4ncncc4C3=O)cc2)CC1", "note": "[QD394, 6-(4-(4-Methylpiperazin-1-yl)phenylamino)quinazoline-5,8-dione]", "values": [{"measurement": "Phosphorylation of H2AX (DNA damage biomarker)", "setting": "STAT3", "value": "increased the phosphorylation of H2AX"}, {"measurement": "Phosphorylation of STAT3", "setting": "STAT3", "value": "inhibited the phosphorylation of STAT3"}, {"measurement": "Protein expression of LRPPRC and PNPT1", "setting": "LRPPRC and PNPT1", "value": "significantly decreased their expression at 4 h"}, {"measurement": "Concentration at 7 h in mouse plasma, IP", "setting": "PK study in CD-1 mice", "value": 5.0, "unit": "ng/mL"}, {"measurement": "Survival of mice after IV injection", "setting": "PK study in CD-1 mice; n=3, 10 mg/kg", "value": "two out of three mice administered with QD394 via IV injection died and 2 out of 3 mice died"}, {"measurement": "Concentration at 7 h in mouse plasma, PO", "setting": "PK study in CD-1 mice", "value": "23.3 ng/mL and 25.8 ng/mL"}, {"measurement": "Combination with napabucasin", "setting": "pancreatic cancer cells; MIA PaCa-2 and PANC-1 cells", "value": "synergism"}, {"measurement": "Combination with As2O3", "setting": "pancreatic cancer cells; pancreatic cancer cells", "value": "sensitizes cells to As2O3"}, {"measurement": "Combination with olaparib", "setting": "pancreatic cancer cells; pancreatic cancer cells", "value": "synergistic effects"}, {"measurement": "Tumor shrinkage, QD394 IP group", "setting": "[4]; CT-26, IP 20 mg/kg", "value": "Three out of five mice displayed tumor shrinkage"}, {"measurement": "Lipid ROS (lipid peroxidation)", "setting": "MIA PaCa-2 cells [5]", "value": "significantly increased lipid ROS in a dose-dependent manner"}, {"measurement": "Cellular ROS", "setting": "MIA PaCa-2 cells [6]", "value": "time-dependent cellular ROS accumulation"}, {"measurement": "Intracellular ROS level among analogs", "setting": "MIA PaCa-2 cells [6]; after 1 h compound treatment", "value": "highest level of intracellular ROS"}, {"measurement": "Effect on GPX4 protein stability (CETSA)", "setting": "GPX4", "value": "destabilized GPX4 protein"}, {"measurement": "GSH/GSSG ratio", "setting": "GSH/GSSG ratio", "value": "significantly decreased the GSH/GSSG ratio"}]}, {"compound": "CC1=C(Nc2ccc(N3CCN(C)CC3)cc2)C(=O)c2cncnc2C1=O", "note": "[QD394-Me, 7-Methyl-6-((4-(4-methylpiperazin-1-yl)phenyl)amino)quinazoline-5,8-dione]", "values": [{"measurement": "concentration at 1 h", "setting": "[7]", "value": "~300", "unit": "ng/g"}, {"measurement": "Protein expression of LRPPRC and PNPT1", "setting": "LRPPRC and PNPT1", "value": "significantly decreased protein expression of LRPPRC and PNPT1"}, {"measurement": "Concentration at 7 h in mouse plasma, IP", "setting": "PK study in CD-1 mice", "value": "6.7 ng/mL and 1.1 ng/mL"}, {"measurement": "Survival of mice after IV injection", "setting": "PK study in CD-1 mice; n=3", "value": "all three mice that received IV injections of QD394-Me survived"}, {"measurement": "Concentration at 7 h in mouse plasma, PO", "setting": "PK study in CD-1 mice", "value": 4.2, "unit": "ng/mL"}, {"measurement": "Tumor shrinkage, QD394-Me IV group", "setting": "[4]; CT-26, IV 10 mg/kg", "value": "Three out of five mice displayed tumor shrinkage"}, {"measurement": "Lipid ROS (lipid peroxidation)", "setting": "MIA PaCa-2 cells [5]", "value": "increased lipid ROS significantly in a dose-dependent manner"}, {"measurement": "Cellular ROS", "setting": "MIA PaCa-2 cells [6]", "value": "significantly increased cellular ROS"}, {"measurement": "Effect on GPX4 protein stability (CETSA)", "setting": "GPX4", "value": "destabilized GPX4 protein"}]}]}
